We go through one compound from ChEMBL document CHEMBL4311941, “Development of Multifunctional Histone Deacetylase 6 Degraders with Potent Antimyeloma Activity” (J Med Chem, 2019).

Experiment [1] has as its target T1, Cereblon/Ikaros (Homo sapiens) (UniProt Q96SW2+Q13422). In words: Protac activity at CRBN/IKZF1 in human MM1S cells assessed as IKZF1 degradation at 100 nM measured after 6 hrs by Western blot analysis. It counts as cell-based. Background: A western blot detects proteins with antibodies after separation by electrophoresis.
The target of experiment [2] is T2, Protein cereblon/Zinc finger protein Aiolos (Homo sapiens) (UniProt Q96SW2+Q9UKT9). In words: Protac activity at CRBN/IKZF3 in human MM1S cells assessed as IKZF3 degradation at 100 nM measured after 6 hrs by Western blot analysis. It counts as cell-based. The method, boiled down: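 Time course in MM1S cells (1 × 10^6 cells per well, seeded overnight) under 100 nM degrader. Whole-cell RIPA lysates analysed by 7.5−12% SDS-PAGE and PVDF immunoblot. Primary antibody at 4 °C overnight, HRP secondary 1 h, ECL detection with densitometry.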

Experiment [3] concerns the target T2, Protein cereblon/Zinc finger protein Aiolos (Homo sapiens). In words: Protac activity at CRBN/IKZF3 in human MM1S cells assessed as IKZF3 degradation measured after 6 hrs by Western blot analysis. It counts as cell-based.
The target of experiment [4] is Protein cereblon/Histone deacetylase 1 (Homo sapiens) (UniProt Q13547+Q96SW2). In words: Protac activity at CRBN/HDAC1 in human MM1S cells assessed as HDAC1 degradation measured after 6 hrs by Western blot analysis. It counts as cell-based.
Experiment [5] has as its target T3, Protein cereblon/Protein deacetylase HDAC6 (Homo sapiens, UniProt Q9UBN7+Q96SW2). In words: Protac activity at CRBN/HDAC6 in human MM1S cells assessed as HDAC6 degradation at 100 nM measured after 1 to 4 hrs by Western blot analysis. It counts as cell-based.
Experiment [6] concerns the target T3, Protein cereblon/Protein deacetylase HDAC6. In words: Protac activity at CRBN/HDAC6 in human Jurkat cells assessed as HDAC6 degradation at 10 to 100 nM incubated for 6 hrs by Western blot analysis. It counts as cell-based.
For experiment [7] the target is unchanged. In words: Protac activity at CRBN/HDAC6 in human RS4:11 cells assessed as HDAC6 degradation up to 10 uM incubated for 6 hrs by Western blot analysis. It counts as cell-based.
Experiment [8] has the same target. In words: Protac activity at CRBN/HDAC6 in human A375 cells assessed as HDAC6 degradation up to 1 uM incubated for 6 hrs by Western blot analysis. It counts as cell-based.
Experiment [9] has the same target. In words: Protac activity at CRBN/HDAC6 in human MCF7 cells assessed as HDAC6 degradation up to 10 uM incubated for 6 hrs by Western blot analysis. It counts as cell-based.
Experiment [10] addresses T4, Protein deacetylase HDAC6 (Homo sapiens, UniProt Q9UBN7).
T4 sequence (Q9UBN7 whole entry): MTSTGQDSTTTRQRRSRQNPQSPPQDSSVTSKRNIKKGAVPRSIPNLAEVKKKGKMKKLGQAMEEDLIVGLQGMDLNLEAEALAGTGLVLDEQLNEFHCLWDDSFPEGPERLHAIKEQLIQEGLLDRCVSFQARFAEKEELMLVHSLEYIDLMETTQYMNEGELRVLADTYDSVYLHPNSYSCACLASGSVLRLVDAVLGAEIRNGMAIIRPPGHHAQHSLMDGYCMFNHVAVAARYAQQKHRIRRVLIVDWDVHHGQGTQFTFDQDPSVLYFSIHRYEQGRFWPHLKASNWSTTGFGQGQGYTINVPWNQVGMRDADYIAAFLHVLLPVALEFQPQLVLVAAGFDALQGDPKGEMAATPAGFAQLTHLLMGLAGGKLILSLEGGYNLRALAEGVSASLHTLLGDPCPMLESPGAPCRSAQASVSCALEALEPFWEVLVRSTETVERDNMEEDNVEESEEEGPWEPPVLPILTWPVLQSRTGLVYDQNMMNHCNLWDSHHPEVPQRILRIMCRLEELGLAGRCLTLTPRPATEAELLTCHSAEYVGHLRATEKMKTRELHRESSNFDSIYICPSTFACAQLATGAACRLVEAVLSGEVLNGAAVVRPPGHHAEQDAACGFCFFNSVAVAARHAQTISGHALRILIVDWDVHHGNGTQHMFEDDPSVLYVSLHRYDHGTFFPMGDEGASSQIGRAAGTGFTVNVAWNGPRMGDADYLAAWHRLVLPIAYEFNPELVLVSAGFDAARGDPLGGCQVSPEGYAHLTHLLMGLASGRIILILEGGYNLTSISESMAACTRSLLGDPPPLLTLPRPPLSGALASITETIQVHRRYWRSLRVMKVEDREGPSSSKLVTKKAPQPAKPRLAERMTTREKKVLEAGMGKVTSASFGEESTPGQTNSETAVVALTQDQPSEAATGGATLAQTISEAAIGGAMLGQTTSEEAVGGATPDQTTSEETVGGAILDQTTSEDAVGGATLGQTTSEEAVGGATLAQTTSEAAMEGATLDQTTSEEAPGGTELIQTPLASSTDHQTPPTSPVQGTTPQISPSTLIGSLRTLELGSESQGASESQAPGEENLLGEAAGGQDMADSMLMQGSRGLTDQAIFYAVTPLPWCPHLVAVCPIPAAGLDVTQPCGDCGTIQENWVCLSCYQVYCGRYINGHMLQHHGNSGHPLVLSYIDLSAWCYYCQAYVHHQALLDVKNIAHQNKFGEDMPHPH
In words: Inhibition of human N-terminal tagged human HDAC6 expressed in HEK293T/17 using Ac-Gly-Ala-[Ac-Lys]-AMC as substrate preincubated for 10 mins followed by substrate addition and measured after 15 mins by fluorescence assay.

In experiment [11] the target is Histone deacetylase 9 (Homo sapiens, UniProt Q9UKV0). In words: Inhibition of human N-terminal tagged human HDAC9 expressed in HEK293T/17 using Boc-[TFA-Lys]-AMC as substrate preincubated for 10 mins followed by substrate addition and measured after 60 mins by fluorescence assay.
In experiment [12] the target is T1, Cereblon/Ikaros (Homo sapiens). In words: Protac activity at CRBN/IKZF1 in human MM1S cells assessed as IKZF1 degradation at 100 nM measured after 6 hrs in presence of E3 ligase ligand pomalidomide by Western blot analysis. It counts as cell-based.
Experiment [13] addresses T2, Protein cereblon/Zinc finger protein Aiolos (Homo sapiens). In words: Protac activity at CRBN/IKZF3 in human MM1S cells assessed as IKZF3 degradation at 100 nM measured after 6 hrs in presence of E3 ligase ligand pomalidomide by Western blot analysis. It counts as cell-based. The method, boiled down: (§1)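 MM1S cells seeded at 1 × 10^6 per well overnight. Pretreated 1 h with pomalidomide, Next-A, MLN 4924 or DMSO, then given 100 nM degrader or DMSO for 6 h. Lysed in RIPA with protease inhibitors, 10−40 μg protein run on SDS-PAGE and transferred to PVDF. Blots probed for IKZF1/IKZF3, detected by ECL and quantified by densitometry.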

The target is the same in experiment [14]. In words: Protac activity at CRBN/IKZF3 in human MM1S cells assessed as IKZF3 degradation at 100 nM measured after 6 hrs in presence of NAE inhibitor MLN 4924 by Western blot analysis. It counts as cell-based. The essentials:
as §1

The test system of experiment [15] is MM1.S. In words: Effect on HDAC1 mRNA expression in human MM1S cells at 100 nM measured after 6 hrs by SYBR green dye-based qRT-PCR analysis. It counts as functional, cell-based. The method, boiled down:
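After treatment, MM1S cells washed twice with cold PBS. Total RNA extracted and normalized, then reverse-transcribed. 10 ng cDNA amplified with SYBR Green: 50 °C 2 min, 95 °C 2 min, then 40 cycles of 95 °C 1 s / 60 °C 30 s, followed by a melt curve. Expression calculated by the 2−ΔΔCt method.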

Active and inactive are the calls of the source. The rule behind the calls is not given here.

T3 sequence (Q96SW2 whole entry, looked up, one chain of several): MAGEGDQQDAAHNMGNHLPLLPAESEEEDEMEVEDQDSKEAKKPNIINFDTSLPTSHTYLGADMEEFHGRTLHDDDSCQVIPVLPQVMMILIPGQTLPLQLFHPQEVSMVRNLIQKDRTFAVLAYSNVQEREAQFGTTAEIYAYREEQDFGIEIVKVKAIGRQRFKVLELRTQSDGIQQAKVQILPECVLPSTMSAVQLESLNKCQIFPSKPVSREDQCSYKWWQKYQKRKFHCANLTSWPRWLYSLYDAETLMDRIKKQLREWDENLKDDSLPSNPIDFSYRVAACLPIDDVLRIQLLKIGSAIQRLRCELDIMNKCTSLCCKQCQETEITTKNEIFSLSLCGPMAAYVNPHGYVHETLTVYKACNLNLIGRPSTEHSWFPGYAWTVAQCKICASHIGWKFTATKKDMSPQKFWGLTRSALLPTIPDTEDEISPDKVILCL
T2 sequence (Q96SW2 whole entry, looked up): as the sequence (Q96SW2 whole entry, looked up, one chain of several) above
T2 sequence (Q9UKT9 whole entry, looked up): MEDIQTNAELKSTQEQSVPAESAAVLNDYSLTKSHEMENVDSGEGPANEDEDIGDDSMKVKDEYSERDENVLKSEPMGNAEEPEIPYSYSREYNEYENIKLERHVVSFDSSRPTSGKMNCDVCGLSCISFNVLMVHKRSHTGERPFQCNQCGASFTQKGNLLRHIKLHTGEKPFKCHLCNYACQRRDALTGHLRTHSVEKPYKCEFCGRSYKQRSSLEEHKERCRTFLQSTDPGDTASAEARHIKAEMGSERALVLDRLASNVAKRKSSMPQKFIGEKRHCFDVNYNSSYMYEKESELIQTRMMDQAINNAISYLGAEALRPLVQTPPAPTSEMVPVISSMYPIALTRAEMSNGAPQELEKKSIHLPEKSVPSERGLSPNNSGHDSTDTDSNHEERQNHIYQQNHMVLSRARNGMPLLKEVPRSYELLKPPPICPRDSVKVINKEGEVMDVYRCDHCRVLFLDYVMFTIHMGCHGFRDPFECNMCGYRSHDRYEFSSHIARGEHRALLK
Chain of Histone deacetylase 9 (Q9UKV0 whole entry): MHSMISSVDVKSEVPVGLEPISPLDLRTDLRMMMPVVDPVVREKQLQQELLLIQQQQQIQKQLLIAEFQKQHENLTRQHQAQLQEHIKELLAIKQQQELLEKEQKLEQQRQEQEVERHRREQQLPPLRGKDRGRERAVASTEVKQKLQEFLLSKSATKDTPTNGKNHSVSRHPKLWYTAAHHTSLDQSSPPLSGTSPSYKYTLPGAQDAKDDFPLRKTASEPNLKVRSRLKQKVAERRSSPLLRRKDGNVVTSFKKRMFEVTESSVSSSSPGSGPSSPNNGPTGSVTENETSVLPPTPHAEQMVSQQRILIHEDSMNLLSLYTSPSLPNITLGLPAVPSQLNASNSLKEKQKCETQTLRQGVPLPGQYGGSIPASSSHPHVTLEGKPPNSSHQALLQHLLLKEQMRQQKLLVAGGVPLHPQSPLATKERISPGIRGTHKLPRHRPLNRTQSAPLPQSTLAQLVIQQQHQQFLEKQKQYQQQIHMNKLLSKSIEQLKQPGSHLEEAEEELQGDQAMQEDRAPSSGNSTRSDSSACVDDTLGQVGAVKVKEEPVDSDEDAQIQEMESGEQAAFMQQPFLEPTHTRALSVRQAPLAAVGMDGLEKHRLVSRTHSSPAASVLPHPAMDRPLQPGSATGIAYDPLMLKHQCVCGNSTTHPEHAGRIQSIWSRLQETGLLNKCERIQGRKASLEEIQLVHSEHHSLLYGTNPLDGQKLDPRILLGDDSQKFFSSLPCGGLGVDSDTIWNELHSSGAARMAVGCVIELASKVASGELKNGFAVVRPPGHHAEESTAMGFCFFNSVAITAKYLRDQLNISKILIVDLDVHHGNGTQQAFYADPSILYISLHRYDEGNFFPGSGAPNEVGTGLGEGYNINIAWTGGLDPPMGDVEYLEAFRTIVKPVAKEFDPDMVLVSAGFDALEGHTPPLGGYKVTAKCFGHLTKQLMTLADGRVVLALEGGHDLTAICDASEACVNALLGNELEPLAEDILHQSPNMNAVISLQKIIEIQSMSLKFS
Chain of Protein cereblon/Histone deacetylase 1 (Homo sapiens) (Q13547 whole entry, looked up): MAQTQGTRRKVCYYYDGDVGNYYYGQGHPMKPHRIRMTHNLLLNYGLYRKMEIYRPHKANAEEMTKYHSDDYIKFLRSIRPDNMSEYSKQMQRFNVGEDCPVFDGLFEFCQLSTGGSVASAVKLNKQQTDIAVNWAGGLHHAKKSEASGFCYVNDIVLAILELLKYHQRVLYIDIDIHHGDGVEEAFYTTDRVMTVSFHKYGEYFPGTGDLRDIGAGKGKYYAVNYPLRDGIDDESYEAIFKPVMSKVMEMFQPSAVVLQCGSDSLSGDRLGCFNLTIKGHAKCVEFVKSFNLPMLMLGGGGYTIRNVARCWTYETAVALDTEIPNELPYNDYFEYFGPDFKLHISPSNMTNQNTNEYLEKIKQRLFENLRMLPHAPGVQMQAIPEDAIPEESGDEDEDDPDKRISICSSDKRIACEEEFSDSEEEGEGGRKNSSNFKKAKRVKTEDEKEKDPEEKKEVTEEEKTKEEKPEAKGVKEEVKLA
Chain of Protein cereblon/Histone deacetylase 1 (Homo sapiens) (Q96SW2 whole entry, looked up): as the sequence (Q96SW2 whole entry, looked up, one chain of several) above

Turning to `CCCCN(Cc1ccc(C(=O)NO)cc1)C(=O)Nc1ccc(OCCCCCn2cc(CNc3cccc4c3C(=O)N(C3CCC(=O)NC3=O)C4=O)nn2)cc1` (stereo not given), the result in experiment [1], in experiment [2], in experiment [6], in [7], in [8] and in experiment [9] was Active. In addition, the result in experiment [12], in experiment [13] and in experiment [15] was Active. Moreover, the Activity entry in experiment [3] and in experiment [5] was “Dose-dependent effect” throughout. The outcome in experiment [4] and in [14] was inactive. Further, the IC50 is 8.7 nM in [10] and 300 to 30000 nM in experiment [11].

As a reminder, the IC50 is the midpoint of a concentration-inhibition curve. A high value points to weaker potency.
